# Source: ChEMBL document CHEMBL1155588, “Use of COMPARE analysis to discover functional analogues of bleomycin” (J Nat Prod, 2000)
# Active and inactive are the calls of the source. The rule behind the calls is not given here.
# Experiments:
# [1] = Induction of pSP64 plasmid DNA relaxation by agarose gel electrophoresis in presence of Cu2+
# Procedure, shortened: (§1)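 Cell-free cleavage of supercoiled, covalently closed circular pSP64 plasmid DNA, with or without Cu2+. Reactions ran 1 h at 37 °C and were stopped with bromophenol blue in 30% glycerol. Products were resolved on 1% agarose containing 0.7 µg/mL ethidium bromide in Tris-borate-EDTA at 130 V for 3 h and viewed under UV. Forms I, II (nicked) and III (linear) were scored.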
# [2] = Induction of supercoiled pSP64 plasmid DNA cleavage assessed as increase in nicked form 2 at 1 uM by agarose gel electrophoresis; procedure, shortened: as §1
# [3] = Induction of supercoiled pSP64 plasmid DNA cleavage assessed as increase in nicked form 2 at 0.25 uM by agarose gel electrophoresis in presence of Cu2+; procedure, shortened: as §1
# [4] = Induction of supercoiled pSP64 plasmid DNA cleavage assessed as increase in linear duplex form 3 by agarose gel electrophoresis; procedure, shortened: as §1
# [5] = Induction of supercoiled pSP64 plasmid DNA cleavage assessed as increase in nicked form 2 at 500 nM by agarose gel electrophoresis in presence of Cu2+; procedure, shortened: as §1
# [6] = Induction of supercoiled pSP64 plasmid DNA cleavage assessed as increase in linear duplex form 3 at 10 uM by agarose gel electrophoresis; procedure, shortened: as §1
# [7] = Induction of supercoiled pSP64 plasmid DNA cleavage assessed as increase in nicked form 2 at 10 uM by agarose gel electrophoresis; procedure, shortened: as §1
# [8] = Induction of supercoiled pSP64 plasmid DNA cleavage assessed as increase in nicked form 2 at 2.5 uM by agarose gel electrophoresis in presence of Cu2+; procedure, shortened: as §1
Activity [1],Activity [2],Activity [3],Activity [4],Activity [5],Activity [6],Activity [7],Activity [8],Compound
Dose-dependent effect,> 50%,Active,inactive,–,–,–,–,COc1cc([C@@H]2OC[C@@H]3[C@H]2CO[C@H]3c2cc(OC)c(O)c(OC)c2)cc(OC)c1O
Dose-dependent effect,–,–,–,> 50%,Active,–,–,Oc1cc(O)c2c(c1)O[C@@H](c1ccc(O)c(O)c1)[C@@H](O)C2
Dose-dependent effect,–,–,inactive,–,–,> 50%,Active,COc1cc(C=O)cc(OC)c1O
Dose-dependent effect,–,–,–,> 50%,Active,–,–,Oc1cc(O)c2c(c1)O[C@H](c1ccc(O)c(O)c1)[C@@H](O)C2
